Test results: PMC8063330 (Oncology Letters, 2021)

Key:
[1] = test system: c-myc in SNU-638 cells; test: c-myc level by western blotting in SNU-638; type: cell-based; conditions: 24 h
Procedure, shortened: (§1)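 Cells grown in RPMI-1640 with 10% FBS and exposed to test compound. Lysates run on SDS-PAGE and immunoblotted for c-Myc with tubulin as loading reference. HRP secondaries, ECL detection.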

[2] = test system: c-myc in MKN-45 cells; test: c-myc level by western blotting in MKN-45; type: cell-based; conditions: 24 h
Procedure, shortened: as §1

For `CCNC(=O)C[C@@H]1N=C(c2ccc(Cl)cc2)c2cc(OC)ccc2-n2c(C)nnc21` [I-BET-762], which c-myc level [1] is on record?
The c-myc level was “downregulated the c-myc level”.

What about the c-myc level [2] of the same molecule?
The c-myc level was “did not downregulate the c-myc level”.
